Counter-ions that a name gives are not always drawn. Active and inactive are the calls of the source. No cut-off for these calls is given here.
Legend:
[1] = target: T1, Extracellular calcium-sensing receptor (Homo sapiens) (UniProt P41180); assay: Positive allosteric modulation of calcium sensing receptor by cell based assay relative to control; type: functional
T1 sequence (whole entry): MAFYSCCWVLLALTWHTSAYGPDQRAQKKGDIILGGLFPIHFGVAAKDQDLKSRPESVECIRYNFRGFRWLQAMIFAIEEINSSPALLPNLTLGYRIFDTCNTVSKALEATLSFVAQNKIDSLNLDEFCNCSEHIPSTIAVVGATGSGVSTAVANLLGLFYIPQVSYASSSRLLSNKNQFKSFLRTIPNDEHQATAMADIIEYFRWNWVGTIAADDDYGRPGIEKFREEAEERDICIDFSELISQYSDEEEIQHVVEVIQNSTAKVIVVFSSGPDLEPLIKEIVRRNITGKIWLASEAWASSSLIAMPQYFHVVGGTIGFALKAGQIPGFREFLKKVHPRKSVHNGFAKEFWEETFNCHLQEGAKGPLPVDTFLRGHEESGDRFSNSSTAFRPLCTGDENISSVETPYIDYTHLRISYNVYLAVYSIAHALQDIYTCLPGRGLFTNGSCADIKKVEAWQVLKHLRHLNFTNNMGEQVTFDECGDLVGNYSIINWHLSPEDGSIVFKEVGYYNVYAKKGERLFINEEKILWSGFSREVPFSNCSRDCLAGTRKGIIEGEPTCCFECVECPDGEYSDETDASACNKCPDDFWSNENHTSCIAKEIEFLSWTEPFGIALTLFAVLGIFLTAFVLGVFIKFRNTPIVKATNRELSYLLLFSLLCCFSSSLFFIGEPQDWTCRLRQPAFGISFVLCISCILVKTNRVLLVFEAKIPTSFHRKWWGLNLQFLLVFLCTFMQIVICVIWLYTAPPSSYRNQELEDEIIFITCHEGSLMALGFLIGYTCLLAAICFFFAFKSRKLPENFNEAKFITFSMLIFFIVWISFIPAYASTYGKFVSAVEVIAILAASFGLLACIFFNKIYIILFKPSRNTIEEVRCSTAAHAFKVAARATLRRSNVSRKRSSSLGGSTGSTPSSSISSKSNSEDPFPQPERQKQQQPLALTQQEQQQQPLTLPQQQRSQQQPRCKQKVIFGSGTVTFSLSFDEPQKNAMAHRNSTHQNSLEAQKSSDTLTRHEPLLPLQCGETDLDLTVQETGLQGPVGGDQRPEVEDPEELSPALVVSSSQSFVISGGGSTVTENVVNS
Method in brief: (§1)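 R-SAT cell-based functional assay; cells kept in DMEM with 0.8 mM MgCl2 and 1.6 mM CaCl2 to raise sensitivity. Means of at least three independent experiments, standard deviation reported.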

[2] = target: T2, Extracellular calcium-sensing receptor (Homo sapiens, UniProt P41180); assay: Positive allosteric modulation of calcium sensing receptor by cell based assay; type: functional; method in brief: as §1
T2 sequence (P41180 whole entry): T1 sequence (whole entry)

[3] = target: T1, Extracellular calcium-sensing receptor (Homo sapiens); assay: Positive allosteric modulation of calcium sensing receptor by phosphatidyl inositol hydrolysis assay; type: functional
[4] = target: T1, Extracellular calcium-sensing receptor (Homo sapiens); assay: Positive allosteric modulation of calcium sensing receptor at 10 nM by cell based assay relative to control; type: functional
[5] = target: T1, Extracellular calcium-sensing receptor (Homo sapiens); assay: Positive allosteric modulation of calcium sensing receptor at 10 nM by cell based assay; type: functional
Rattus norvegicus = assay: Reduction of parathyroid hormone level in Sprague-Dawley rat at up to 10 mg/kg, sc after 1 hr by ELISA; type: functional, organism-based; parameters: dose 10 mg/kg
Method in brief: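 Male Sprague–Dawley rats dosed subcutaneously; blood sampled 1 h post-dose and plasma PTH measured by ELISA.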

[6] = Intrinsic clearance in human liver microsomes; type: ADME, Microsome
[7] = target: T3, Parathyroid hormone/parathyroid hormone-related peptide receptor (Homo sapiens) (UniProt Q03431); assay: Activation of human PTH1 receptor
T3 sequence (whole entry): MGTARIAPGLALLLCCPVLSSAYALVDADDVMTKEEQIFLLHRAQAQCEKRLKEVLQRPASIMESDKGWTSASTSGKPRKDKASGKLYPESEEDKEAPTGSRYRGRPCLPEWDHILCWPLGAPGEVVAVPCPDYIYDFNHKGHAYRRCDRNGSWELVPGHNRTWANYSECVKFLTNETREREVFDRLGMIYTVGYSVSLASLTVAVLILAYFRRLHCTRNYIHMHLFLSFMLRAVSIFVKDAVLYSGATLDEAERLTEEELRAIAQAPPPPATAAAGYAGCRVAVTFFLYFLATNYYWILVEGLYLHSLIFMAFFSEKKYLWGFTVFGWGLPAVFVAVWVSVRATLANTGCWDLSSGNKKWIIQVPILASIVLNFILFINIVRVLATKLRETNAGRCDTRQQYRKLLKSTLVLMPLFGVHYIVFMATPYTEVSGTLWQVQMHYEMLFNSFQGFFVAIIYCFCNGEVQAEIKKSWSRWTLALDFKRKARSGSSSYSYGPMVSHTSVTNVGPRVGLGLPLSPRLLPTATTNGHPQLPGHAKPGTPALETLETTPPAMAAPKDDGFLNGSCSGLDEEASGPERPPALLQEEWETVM

Homo sapiens = species on record: Homo sapiens; assay: Activation of human GABAB receptor

Compound	Efficacy [1] [%]	EC50 [2] [nM]	further results
Cc1ccccc1C(C)(O)c1nc2ccccc2s1 (stereo not given)	72	251	–
Cc1cc(C)c2c(c1)C(O)(c1nc3ccccc3s1)CCC2 (stereo not given)	81	316	–
Cc1ccc(C(O)c2nc3ccccc3s2)c(C)c1 (stereo not given)	–	–	Activity [4]: inactive; Activity [5]: inactive
OC(c1ccccc1)(c1ccc(Cl)c(Cl)c1)c1nc2ccccc2s1 (stereo not given)	–	–	Activity [4]: inactive; Activity [5]: inactive
COc1ccccc1C(C)(O)c1nc2ccccc2s1 (stereo not given)	26	3980	–
Cc1ccc(C(C)c2nc3ccccc3s2)c(C)c1 (stereo not given)	88	2510	–
CC(O)(c1ccc2ccccc2c1)c1nc2ccccc2s1 (stereo not given)	53	631	–
CC(O)(c1ccc(Cl)cc1)c1nc2ccccc2s1 (stereo not given)	68	398	microsomal CLint [6]: > 200 µL/min/mg
C=C(c1nc2ccccc2s1)c1ccc(C)cc1C	–	–	Activity [4]: inactive; Activity [5]: inactive

The remaining compounds from weak to strong by EC50 [2], led by results:

Efficacy [1] [%]	EC50 [2] [nM]	Compound	further results
76	200	Cc1ccc(C(O)(c2nc3ccccc3s2)C2CC2)c(C)c1 (stereo not given)	–
62	158	Cc1cc(C(C)(O)c2nc3ccccc3s2)ccc1F (stereo not given)	–
82	100	CC(O)(c1nc2ccccc2s1)c1ccc(Cl)cc1Cl (stereo not given)	microsomal CLint [6]: 66 µL/min/mg
62	100	CC(O)(c1ccc(Cl)c(Cl)c1)c1nc2ccccc2s1 (stereo not given)	–
79	79.4	Cc1ccc([C@@](C)(O)c2nc3ccccc3s2)c(C)c1	Activity [3]: Active
94	31.6	Cc1cc(Cl)ccc1C(C)(O)c1nc2ccccc2s1 (stereo not given)	–
91	25.1	Cc1ccc(C(C)(O)c2nc3ccccc3s2)c(C)c1 (stereo not given)	Activity (Rattus norvegicus): Active; microsomal CLint [6]: 396 µL/min/mg; Activity [3]: Active; Activity [7]: inactive; Activity (Homo sapiens): inactive
115	20	C[C@@H](NCCCc1cccc(C(F)(F)F)c1)c1cccc2ccccc12 [CINACALCET HYDROCHLORIDE]	–
83	10	Cc1ccc([C@](C)(O)c2nc3ccccc3s2)c(C)c1	Activity [3]: Active
